Test results published in ChEMBL document CHEMBL3779846, “Evaluation of toxicity on epithelial and tumor cells of biaryl dipeptide tyrosines” (Eur J Med Chem, 2016).
Active and inactive are the calls of the source. The calls are words filed in the database; no cut-off is given here.

Experiments:
SK-MEL-28 [1] = experiment: Induction of mitochondrial membrane potential depolarization in human SK-MEL-28 cells at 0.1 to 1 uM after 48 hrs by JC-1 staining based flow cytometry; type: functional, cell-based
Method in brief: (§1)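 1 × 10⁴ cells/well exposed 48 h after adhesion; medium control and 0.1% DMSO vehicle. Washed, stained with JC-1 for 30 min at 37 C, 5% CO2, then trypsinized and run on flow cytometry, 10,000 events; excitation 488 nm, emission 529 and 590 nm. Valinomycin positive control. Output: green-to-red mean fluorescence ratio; two independent assays.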

HUVEC [2] = experiment: Cytotoxicity against HUVEC assessed as reduction in cell proliferation at 0.1 to 1 uM after 14 to 48 hrs by trypan blue staining based haemocytometer method; conditions: human
Method in brief: (§2)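 1 × 10⁴ cells/well in […] plus 10% FBS, treated after adhesion for 14, 24 or 48 h alongside medium control, 0.1% DMSO vehicle and 10% DMSO positive control. Cell number counted by trypan blue exclusion under optical microscopy; three independent assays.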

HUVEC [3] = experiment: Induction of apoptosis in HUVEC assessed as increase in late apoptotic cells at 0.1 to 1 uM after 48 hrs by Annexin V-FITC/propidium iodide staining-based flow cytometry; type: cell-based; conditions: human
Method in brief: (§3)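 After adhesion, 1 × 10⁴ cells/well were exposed for 48 h with medium control and 0.1% DMSO vehicle. Cells washed with PBS, trypsinized and centrifuged (600 × g, 10 min). Stained with FITC-Annexin V (1:100 in binding buffer, 30 min) and propidium iodide, then read by flow cytometry for apoptotic, late apoptotic and necrotic fractions; three independent assays.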

SK-MEL-28 [4] = experiment: Induction of apoptosis in human SK-MEL-28 cells at 0.1 to 1 uM after 48 hrs by Annexin V-FITC/propidium iodide staining-based flow cytometry; type: functional, cell-based; method in brief: as §3
SK-MEL-28 [5] = experiment: Cytotoxicity against human SK-MEL-28 cells assessed as reduction in cell proliferation at 0.1 to 1 uM after 14 to 48 hrs by trypan blue staining based haemocytometer method; type: functional; method in brief: as §2
HUVEC [6] = experiment: Cytotoxicity against HUVEC assessed as impairment in cell metabolism at 0.1 to 1 uM after 24 to 48 hrs by MTT assay; type: ADME, cell-based; conditions: human
Method in brief: (§4)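 Cells maintained in […] with 10% FBS at 37 C, 5% CO2. 1 × 10³ cells/well plated, allowed 24 h adhesion, then treated in medium for 14, 24 or 48 h; vehicle 0.1% DMSO, 10% DMSO positive control. MTT converted to formazan, dissolved in DMSO, read at 570 nm. Expressed as % of untreated (RPMI-only) control; mean of three independent assays.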

SK-MEL-28 [7] = experiment: Induction of apoptosis in human SK-MEL-28 cells assessed as increase in necrotic cells at 0.1 to 1 uM after 48 hrs by Annexin V-FITC/propidium iodide staining-based flow cytometry; type: functional, cell-based; method in brief: as §3
SK-MEL-28 [8] = experiment: Induction of apoptosis in human SK-MEL-28 cells assessed as increase in late apoptotic cells at 0.1 to 1 uM after 48 hrs by Annexin V-FITC/propidium iodide staining-based flow cytometry; type: functional, cell-based; method in brief: as §3
SK-MEL-28 [9] = experiment: Cytotoxicity against human SK-MEL-28 cells assessed as impairment in cell metabolism at 0.1 to 1 uM after 24 to 48 hrs by MTT assay; type: functional, cell-based; method in brief: as §4
HUVEC [10] = experiment: Induction of mitochondrial membrane potential depolarization in HUVEC at 0.1 to 1 uM after 48 hrs by JC-1 staining based flow cytometry; type: cell-based; conditions: human; method in brief: as §1
HUVEC [11] = experiment: Induction of apoptosis in HUVEC assessed as increase in necrotic cells at 0.1 to 1 uM after 48 hrs by Annexin V-FITC/propidium iodide staining-based flow cytometry; type: cell-based; conditions: human; method in brief: as §3
HUVEC [12] = experiment: Induction of apoptosis in HUVEC at 0.1 to 1 uM after 48 hrs by Annexin V-FITC/propidium iodide staining-based flow cytometry; type: cell-based; conditions: human; method in brief: as §3
SK-MEL-28 [13] = experiment: Induction of mitochondrial membrane potential depolarization in human SK-MEL-28 cells at 200 uM after 24 hrs by JC-1 staining based flow cytometry; type: functional, cell-based
Method in brief: (§5)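 Cells were kept in […] with 10% FBS at 37 C and 5% CO2. They were plated at 1 × 10⁴ cells/well and treated after adhesion. They were then PBS-washed and stained with JC-1 ([…]) for 30 min at 37 C, then trypsinized and centrifuged. Flow cytometry acquired 10,000 events (excitation 488 nm, emission 529/590 nm). Read-out was the ratio of mean green to red fluorescence, from two independent assays.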

HUVEC [14] = experiment: Induction of mitochondrial membrane potential depolarization in HUVEC at 200 uM after 24 hrs by JC-1 staining based flow cytometry; type: cell-based; conditions: human; method in brief: as §5

## COC(=O)[C@H](Cc1ccc(O)c(-c2ccc(OC)cc2)c1)NC(=O)[C@H](Cc1ccc(O)c(-c2ccc(OC)cc2)c1)NC(=O)OC(C)(C)C
SK-MEL-28 [1]
  Activity: inactive
HUVEC [2]
  Activity: Non-toxic
HUVEC [3]
  Activity: Non-toxic
SK-MEL-28 [4]
  Activity: inactive
SK-MEL-28 [5]
  Activity: Active
HUVEC [6]
  Activity: Non-toxic
SK-MEL-28 [7]
  Activity: inactive
SK-MEL-28 [8]
  Activity: inactive
SK-MEL-28 [9]
  Activity: Active
HUVEC [10]
  Activity: Non-toxic
HUVEC [11]
  Activity: Non-toxic
HUVEC [12]
  Activity: Non-toxic

## CC(C)[C@@H]1NC(=O)[C@H](C)OC(=O)[C@@H](C(C)C)NC(=O)[C@@H](C(C)C)OC(=O)[C@H](C(C)C)NC(=O)[C@H](C)OC(=O)[C@@H](C(C)C)NC(=O)[C@@H](C(C)C)OC(=O)[C@H](C(C)C)NC(=O)[C@H](C)OC(=O)[C@@H](C(C)C)NC(=O)[C@@H](C(C)C)OC1=O [VALINOMYCIN]
SK-MEL-28 [13]
  Activity: Active
HUVEC [14]
  Activity: Toxic
